Legend:
Liver microsome [1] = experiment: Intrinsic clearance in human liver microsomes after 30 mins by LC-ESI-MS analysis; format: ADME; conditions: 0.5 h
Procedure, shortened: (§1)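 2'-OH-TCC at 0.2, 0.5, 1, 2, 3, 5, 10 and 50 µM incubated with liver microsomes (alamethicin, MgCl2, saccharolactone, UDPGA; 37 °C), sampled at 5, 10, 15 and 30 min. Samples ≥5 µM diluted 1:9 in ACN; LC-ESI-MS. KM and vmax fitted from rate vs concentration; intrinsic clearance derived from these; mean and SD of three.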

Liver microsome [2] = experiment: Intrinsic clearance in Sprague-Dawley rat liver microsomes after 30 mins by LC-ESI-MS analysis; format: ADME; conditions: 0.5 h; procedure, shortened: as §1
[3] = target: T1, UDP-glucuronosyltransferase 1A9 (Homo sapiens, UniProt O60656); experiment: Drug metabolism assessed as human UGT1A9-mediated N-glucuronide-triclocarban formation expressed in baculovirus infected insect sf9 cells incubated for 5 mins prior to UDPGA addition measured after 5 to 30 mins by LC-UV analysis; format: ADME
T1 sequence (O60656 whole entry): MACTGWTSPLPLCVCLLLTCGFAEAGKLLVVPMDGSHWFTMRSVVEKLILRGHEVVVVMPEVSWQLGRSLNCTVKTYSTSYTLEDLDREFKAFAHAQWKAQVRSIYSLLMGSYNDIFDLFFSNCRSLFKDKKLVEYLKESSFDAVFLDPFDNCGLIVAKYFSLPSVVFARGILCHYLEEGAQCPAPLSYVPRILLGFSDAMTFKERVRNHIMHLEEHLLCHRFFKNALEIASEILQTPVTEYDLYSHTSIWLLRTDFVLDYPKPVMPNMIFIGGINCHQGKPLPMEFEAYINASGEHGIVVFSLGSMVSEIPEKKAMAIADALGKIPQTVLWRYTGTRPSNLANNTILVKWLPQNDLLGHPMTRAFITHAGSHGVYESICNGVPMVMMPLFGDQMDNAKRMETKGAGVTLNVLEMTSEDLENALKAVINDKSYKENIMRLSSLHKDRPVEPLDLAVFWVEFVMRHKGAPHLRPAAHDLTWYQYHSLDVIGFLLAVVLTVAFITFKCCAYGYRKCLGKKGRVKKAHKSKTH
Procedure, shortened: (§2)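 Microsomes or UGT Supersomes (5 µg protein) were held 15 min on ice with alamethicin in 100 mM potassium phosphate pH 7.4. TCC was added at 10 µM (2% DMSO) with 10 mM MgCl2 and 10 mM saccharolactone, pre-warmed 5 min at 37 °C, then started with UDPGA. Samples at 5, 10, 15 and 30 min were quenched in ACN. Product was read by LC-UV at 265 nm; rate came from regression over time, three incubations.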

[4] = Drug excretion in Sprague-Dawley rat urine assessed as N-glucuronide-triclocarban formation at 1 mg/kg, po by LC-MS analysis; format: ADME, organism-based; design: dose 1 mg/kg, route oral; conditions: in vivo
[5] = target: T2, UDP-glucuronosyltransferase 2B15 (Homo sapiens, UniProt P54855); experiment: Drug metabolism assessed as human UGT2B15-mediated N-glucuronide-triclocarban formation expressed in baculovirus infected insect sf9 cells incubated for 5 mins prior to UDPGA addition measured after 5 to 30 mins by LC-UV analysis; format: ADME; procedure, shortened: as §2
T2 sequence (P54855 whole entry): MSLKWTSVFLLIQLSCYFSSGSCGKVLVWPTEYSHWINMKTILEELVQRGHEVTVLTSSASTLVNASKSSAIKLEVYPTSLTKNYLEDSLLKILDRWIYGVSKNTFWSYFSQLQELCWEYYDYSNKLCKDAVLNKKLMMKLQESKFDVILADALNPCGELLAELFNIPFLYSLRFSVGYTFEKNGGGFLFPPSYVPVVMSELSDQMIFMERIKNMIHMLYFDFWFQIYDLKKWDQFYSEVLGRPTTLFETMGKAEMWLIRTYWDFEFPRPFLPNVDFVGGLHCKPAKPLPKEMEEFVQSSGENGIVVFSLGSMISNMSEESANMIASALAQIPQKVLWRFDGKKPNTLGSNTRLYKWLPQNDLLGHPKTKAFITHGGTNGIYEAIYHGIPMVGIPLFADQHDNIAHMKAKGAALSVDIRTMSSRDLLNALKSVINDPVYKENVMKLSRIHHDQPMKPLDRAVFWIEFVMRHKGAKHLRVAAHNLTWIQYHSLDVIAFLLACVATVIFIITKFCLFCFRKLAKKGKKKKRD

[6] = target: T3, UDP-glucuronosyltransferase 2B4 (Homo sapiens, UniProt P06133); experiment: Drug metabolism assessed as human UGT2B4-mediated N'-glucuronide-triclocarban formation expressed in baculovirus infected insect sf9 cells incubated for 5 mins prior to UDPGA addition measured after 5 to 30 mins by LC-UV analysis; format: ADME; procedure, shortened: as §2
T3 sequence (P06133 whole entry): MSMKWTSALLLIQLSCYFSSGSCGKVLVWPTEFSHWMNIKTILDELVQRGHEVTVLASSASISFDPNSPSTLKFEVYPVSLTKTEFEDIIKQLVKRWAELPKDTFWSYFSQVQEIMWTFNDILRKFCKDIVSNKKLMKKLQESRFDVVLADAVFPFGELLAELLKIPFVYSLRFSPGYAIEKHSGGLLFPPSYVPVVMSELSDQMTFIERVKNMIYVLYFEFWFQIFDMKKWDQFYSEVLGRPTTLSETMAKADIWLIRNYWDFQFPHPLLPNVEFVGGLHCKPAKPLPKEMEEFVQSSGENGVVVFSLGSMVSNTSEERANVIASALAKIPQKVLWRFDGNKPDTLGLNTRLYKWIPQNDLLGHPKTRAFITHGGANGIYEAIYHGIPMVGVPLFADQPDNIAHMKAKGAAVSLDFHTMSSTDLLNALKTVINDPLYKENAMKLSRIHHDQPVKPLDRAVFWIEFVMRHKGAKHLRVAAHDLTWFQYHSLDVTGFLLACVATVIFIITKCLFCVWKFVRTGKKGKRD

[7] = Inhibition of human recombinant soluble epoxide hydrolase using CMNPC as substrate
[8] = Drug metabolism in B6C3F1 mouse liver microsomes assessed as N'-glucuronide-triclocarban formation incubated for 5 mins prior to UDPGA addition measured after 5 to 30 mins by LC-UV analysis; format: ADME; procedure, shortened: as §2

SMILES | CLH (Liver microsome [1]) [µL/min/mg] | CLH (Liver microsome [2]) [µL/min/mg] | Drug metabolism [3] | Drug excretion [4] | Drug metabolism [5] | Drug metabolism [6] | IC50 [7] [nM] | Drug metabolism [8]
O=C(Nc1ccc(Cl)c(Cl)c1)Nc1ccc(Cl)cc1O | 1740 | 2860 |  |  |  |  |  | 
O=C(Nc1ccc(Cl)cc1)Nc1ccc(Cl)c(Cl)c1 [TRICLOCARBAN] |  |  | metabolite_not_detected | metabolite_not_detected | metabolite_not_detected | metabolite_not_detected | 24 | metabolite_not_detected

Source: ChEMBL document CHEMBL3525967, “In vitro glucuronidation of the antibacterial triclocarban and its oxidative metabolites” (Drug Metab Dispos, 2012)
